According to ChEMBL document CHEMBL1146916, “Studies towards the conception of new selective PPARbeta/delta ligands” (Bioorg Med Chem Lett, 2006):
Calls of active or inactive are those of the source. The calls are words filed in the database; no cut-off is given here.

How the values were obtained:
[1] = target: T1, Peroxisome proliferator-activated receptor delta (Homo sapiens, UniProt Q03181); assay: (§1) Activity at PPARbeta/delta by luciferase reporter gene transactivation assay in COS7 cells; assay type: functional, cell-based, COS-7
T1 sequence (Q03181 whole entry): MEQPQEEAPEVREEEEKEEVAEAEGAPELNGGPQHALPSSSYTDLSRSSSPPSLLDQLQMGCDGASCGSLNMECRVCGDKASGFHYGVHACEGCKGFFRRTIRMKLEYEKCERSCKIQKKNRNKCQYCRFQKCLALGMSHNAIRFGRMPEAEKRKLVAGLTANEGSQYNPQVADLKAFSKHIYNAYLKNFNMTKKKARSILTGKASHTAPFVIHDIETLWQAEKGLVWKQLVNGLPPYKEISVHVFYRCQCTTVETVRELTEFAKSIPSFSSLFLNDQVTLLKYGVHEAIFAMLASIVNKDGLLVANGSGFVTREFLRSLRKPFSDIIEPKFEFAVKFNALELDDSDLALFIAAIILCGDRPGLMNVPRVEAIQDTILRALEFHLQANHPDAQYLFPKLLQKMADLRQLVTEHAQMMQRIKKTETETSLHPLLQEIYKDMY

[2] = target: T2, Peroxisome proliferator-activated receptor alpha (Homo sapiens, UniProt Q07869); assay: (§2) Activity at PPARalpha by luciferase reporter gene transactivation assay in COS7 cells; assay type: functional, cell-based, COS-7
T2 sequence (Q07869 whole entry): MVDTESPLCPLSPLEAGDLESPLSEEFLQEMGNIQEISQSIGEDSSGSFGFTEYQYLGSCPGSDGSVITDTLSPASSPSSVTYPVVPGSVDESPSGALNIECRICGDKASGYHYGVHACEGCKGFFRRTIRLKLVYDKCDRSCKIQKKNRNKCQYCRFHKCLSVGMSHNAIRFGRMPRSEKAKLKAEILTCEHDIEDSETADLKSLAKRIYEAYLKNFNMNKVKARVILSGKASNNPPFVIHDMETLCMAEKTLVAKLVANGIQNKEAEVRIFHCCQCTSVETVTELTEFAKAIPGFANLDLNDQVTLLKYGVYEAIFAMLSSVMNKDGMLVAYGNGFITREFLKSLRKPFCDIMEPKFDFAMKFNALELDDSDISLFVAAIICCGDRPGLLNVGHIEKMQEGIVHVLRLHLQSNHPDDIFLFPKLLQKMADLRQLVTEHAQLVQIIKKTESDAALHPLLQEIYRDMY

[3] = target: T3, Peroxisome proliferator-activated receptor gamma (Homo sapiens, UniProt P37231); assay: Activity at PPARgamma by luciferase reporter gene transactivation assay in COS7 cells; assay type: functional, cell-based, COS-7
T3 sequence (P37231 whole entry): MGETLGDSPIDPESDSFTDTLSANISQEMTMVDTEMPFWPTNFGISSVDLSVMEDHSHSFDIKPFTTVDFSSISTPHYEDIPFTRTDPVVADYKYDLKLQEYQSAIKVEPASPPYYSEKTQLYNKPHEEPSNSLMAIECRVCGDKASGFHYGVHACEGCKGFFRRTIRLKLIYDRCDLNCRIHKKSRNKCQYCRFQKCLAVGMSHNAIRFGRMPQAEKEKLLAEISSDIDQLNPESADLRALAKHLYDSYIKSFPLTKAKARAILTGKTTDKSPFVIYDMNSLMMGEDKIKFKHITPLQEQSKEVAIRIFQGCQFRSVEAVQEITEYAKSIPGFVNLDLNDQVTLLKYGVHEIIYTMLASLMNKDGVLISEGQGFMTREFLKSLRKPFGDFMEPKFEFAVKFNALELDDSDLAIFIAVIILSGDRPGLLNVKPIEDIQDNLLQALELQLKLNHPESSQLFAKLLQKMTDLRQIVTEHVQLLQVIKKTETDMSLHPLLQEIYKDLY

[4] = target: T4, Peroxisome proliferator-activated receptor alpha (Homo sapiens) (UniProt Q07869); assay: Activity at PPARalpha by luciferase reporter gene transactivation assay in COS7 cells relative to WY-14643 at 10 uM; assay type: functional, cell-based; settings: COS-7
T4 sequence (whole entry): T2 sequence (Q07869 whole entry)
How it was run: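 Cos-7 cells were transiently transfected, using PEI in OptiMEM for 3 h at 37 °C, with the pG5-TK-pGL3 luciferase reporter, pGAL4hPPARa (Gal4 DBD–human PPARα LBD) and pCMV-β-galactosidase. Cells were reseeded in 96-well plates and treated for 16 h in DMEM with 0.2% FCS at 10 µM–10 nM. Luciferase was normalized to β-galactosidase, and maximal activity was expressed versus the WY14.643 positive control. Experiments were run at least three times.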

[5] = species: Homo sapiens; assay: Selectivity for human PPARdelta over human PPARalpha
How it was run: (§3)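 The selectivity ratio is taken from EC50 values measured in Cos-7 cells transiently transfected with the pG5-TK-pGL3 luciferase reporter plus Gal4 DBD–human PPARβ/δ, PPARα or PPARγ LBD chimeras and β-galactosidase control. Cells were treated for 16 h in 0.2% FCS DMEM at 10 µM–10 nM. EC50s were fitted from β-gal-normalized luciferase and are means of three experiments.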

[6] = target: PPAR delta/gamma (Homo sapiens) (UniProt P37231+Q03181); assay: Selectivity for human PPARdelta over human PPARgamma; assay type: protein assay; how it was run: as §3
[7] = target: T5, Peroxisome proliferator-activated receptor delta (Homo sapiens) (UniProt Q03181); assay: as §1; assay type: functional, cell-based; settings: COS-7
T5 sequence (whole entry): T1 sequence (Q03181 whole entry)

[8] = target: T4, Peroxisome proliferator-activated receptor alpha (Homo sapiens); assay: as §2; assay type: functional, cell-based; settings: COS-7

Structure (SMILES)	EC50 [1]	EC50 [2]	EC50 [3]	Activity [4]	Selectivity ratio [5]	Selectivity ratio [6]	Activity [7]	Activity [8]
CCCc1cc(C(F)(F)F)ccc1OCCCOc1ccc(OCC(=O)OC)cc1	98 nM	1400 nM	1190 nM	49%	–	–	–	–
CCCc1c(OCCCOc2ccc(OCC(=O)O)cc2)ccc(C(C)=O)c1O	125 nM	977 nM	1820 nM	–	8	15	–	–
CCCc1c(OCCCOc2ccc(OCC(=O)OC)cc2)ccc(C(C)=O)c1O	457 nM	1070 nM	288 nM	32%	–	–	–	–
CCCc1cc(C(F)(F)F)ncc1OCCCOc1ccc(OCC(=O)O)c(C)c1	15 nM	1330 nM	1580 nM	136%	> 100	–	–	–
COC(=O)COc1ccc(OCCCOc2cccc(O)c2)cc1	–	–	–	–	–	–	inactive	inactive
Cc1cc(SCc2sc(-c3ccc(C(F)(F)F)cc3)nc2C)ccc1OCC(=O)O	–	–	–	452%	–	–	–	–
CCCc1cc(C(F)(F)F)ccc1OCCCOc1ccc(OCC(=O)O)c(C)c1	7 nM	103 nM	153 nM	40%	–	–	–	–
CC(=O)c1ccc(OCCCOc2ccc(OCC(=O)O)cc2)cc1O	10000 nM	–	–	–	–	–	–	inactive
CC(=O)c1ccc(OCCCOc2ccc(OCC(=O)O)cc2)cc1	–	–	–	–	–	–	inactive	inactive
CCCc1cc(C(F)(F)F)ccc1OCCCOc1ccc(OCC(=O)OC)c(C)c1	16 nM	1010 nM	1260 nM	85%	–	–	–	–
CCCc1ccccc1OCCCOc1ccc(OCC(=O)OC)cc1	1050 nM	–	–	–	–	–	–	inactive
CCCc1c(OCCCOc2ccc(OCC(=O)OC)cc2)cnc(C(C)=O)c1O	82 nM	8390 nM	757 nM	64%	–	–	–	–
